Results taken from paper PMC6648853 (ACS Omega, 2019).
Where two headings read alike, the source gives them in different places. Marks after values point to notes of the source that are not given here.

Key:
NCI-H460 = assay: MTT assay, NCI-H460; format: cell-based, human; conditions: for GI50: Homo sapiens, NCI-H460, 72 h, read-out: GI50 (50% cell growth inhibition)
In short: (§1)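 Cells were grown in RPMI 1640 with 10% FBS and penicillin–streptomycin at 37 °C in 5% CO2. The P-gp-overexpressing NCI-H460/R line was derived from NCI-H460 by stepwise doxorubicin (5–100 nM, 3 months). Test compound (2.5–50 μM) ran 72 h, then MTT (1 mg/mL) 4 h at 37 °C. Formazan was dissolved in DMSO and read at 540 nm. Viability was relative to untreated cells, giving GI50. At least two independent experiments were run in triplicate. Paclitaxel served as positive control.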

MDA-MB-231 = assay: sulfurhodamine B; format: cell-based; conditions: Homo sapiens, MDA-MB-231, 48 h, read-out: GI50 (50% cell growth inhibition)
In short: (§2)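 Cells were kept at 37 °C in 5% CO2 with 10% FBS and penicillin–streptomycin. MDA-MB-231 were grown in DMEM, the others in RPMI 1640. Cells were seeded at 5.0 × 10^3/well and left 24 h before serial dilutions of test compound (1.85–150 μM) for 48 h. Cells were fixed with 10% TCA, stained with 0.4% SRB and washed with 1% acetic acid. Bound dye was dissolved in 10 mM Tris (pH 10.5) and read at 510 nm. Doxorubicin served as positive control.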

MCR-5 [1] = assay: MTT assay, MCR-5 normal lung cells; format: cell-based; conditions: Homo sapiens, MCR5, 72 h, read-out: GI50 (50% cell growth inhibition)
In short: as §1

NCI-H460/R = assay: MTT assay, NCI-H460/R; format: cell-based; conditions: Homo sapiens, NCI-H460, 72 h, read-out: GI50 (50% cell growth inhibition)
In short: as §1

HCT116 = assay: sulfurhodamine B; format: cell-based; conditions: Homo sapiens, HCT-116, 48 h, read-out: GI50 (50% cell growth inhibition)
In short: as §2

MCF-7 = assay: sulfurhodamine B; format: cell-based; conditions: Homo sapiens, MCF7, 48 h, read-out: GI50 (50% cell growth inhibition)
In short: as §2

MCR-5 [2] = conditions: read-out: cytotoxicity class (GI50); cited from earlier work
Molt-3 = conditions: read-out: cytotoxicity class (GI50); Molt-3, leukemia/lymphoma; cited from earlier work
AGS = conditions: read-out: cytotoxicity class (GI50), gastric; cited from earlier work
MV-3 = conditions: read-out: cytotoxicity class (GI50); cited from earlier work
MEL-1 = conditions: read-out: cytotoxicity class (GI50); MEL-1, leukemia/lymphoma; cited from earlier work
PaCa-2 = conditions: read-out: cytotoxicity class (GI50); cited from earlier work
HL-60 = conditions: read-out: cytotoxicity class (GI50); HL-60, leukemia/lymphoma; cited from earlier work

O=C(/C=C/c1ccc(O)c(O)c1)O[C@H](Cc1ccc(O)c(O)c1)C(=O)O [(1), rosmarinic acid]
GI50 (NCI-H460): > 100 µM
GI50 (MDA-MB-231): > 100 µM
GI50 (MCR-5 [1]): > 100 µM
GI50 (NCI-H460/R): > 100 µM

COc1cccc2c1C(=O)c1c(O)c3c(c(O)c1C2=O)C[C@@](O)(C(=O)CO)C[C@@H]3O[C@H]1C[C@H](N)[C@H](O)[C@H](C)O1 [DOX, Doxorubicin]
GI50 (HCT116): 0.125 µM
GI50 (MCF-7): 0.16 µM
GI50 (MDA-MB-231): 0.072 µM

CC(C)C1=C(O)C(=O)C2=C(CC[C@H]3C(C)(C)CCC[C@]23C)C1=O [R1 = H, R2 = H, R3 = OH, royleanone]
GI50 (MCR-5 [2]): 10 to 30 µM
GI50 (Molt-3): 10 to 30 µM
GI50 (AGS): > 30 µM
GI50 (MV-3): > 30 µM
GI50 (MEL-1): > 30 µM
GI50 (PaCa-2): > 30 µM
GI50 (HL-60): > 30 µM

CC(=O)O[C@H]1C(=O)[C@@]2(C)[C@H]([C@H](OC(=O)c3ccccc3)[C@]3(O)C[C@H](OC(=O)[C@H](O)[C@@H](NC(=O)c4ccccc4)c4ccccc4)C(C)=C1C3(C)C)[C@]1(OC(C)=O)CO[C@@H]1C[C@@H]2O [PCX, Paclitaxel]
GI50 (NCI-H460): 0.0006 µM
Selectivity index, SI = GI50(MCR-5)/GI50(NCI-H460) (NCI-H460; MCR-5 vs NCI-H460, MTT assay): PCX 872***
GI50 (MCR-5 [1]): 0.523 µM
GI50 (NCI-H460/R): 0.117 µM
